NPY2 pot ag: human NPY-Y2 potentiation or agonism, primary screen; hit rate 0.45% among 220,000; P49146; activation, % at 3.6 µM; cells expressing NPY-Y2, potentiator/agonist read-out; AID 1359; in the data active = activation above about 27%;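 also: cells stimulated with NPY near EC25 plus isoproterenol at EC100; 0% = vehicle plus submaximal agonist and 100% = vehicle plus saturating agonist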
Target sequence (P49146 whole entry, looked up): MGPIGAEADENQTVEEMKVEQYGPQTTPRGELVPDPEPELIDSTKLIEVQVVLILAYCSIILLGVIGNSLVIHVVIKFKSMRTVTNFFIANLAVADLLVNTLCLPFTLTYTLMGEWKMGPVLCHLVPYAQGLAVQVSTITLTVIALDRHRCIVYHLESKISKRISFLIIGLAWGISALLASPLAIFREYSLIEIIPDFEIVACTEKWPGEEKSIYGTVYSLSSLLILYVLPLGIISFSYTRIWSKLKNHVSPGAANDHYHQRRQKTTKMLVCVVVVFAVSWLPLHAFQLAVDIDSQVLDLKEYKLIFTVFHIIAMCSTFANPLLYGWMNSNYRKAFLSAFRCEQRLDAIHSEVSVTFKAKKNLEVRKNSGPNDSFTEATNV
NPY-Y2 antag: NPY-Y2 (human) receptor antagonism; NPY-Y2 expressing cells, antagonist mode; hit rate 0.99% among 140,000; inhibition, % at 2.7 µM; P49146; in the data active = inhibition above about 17%;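 also: 0% = vehicle with agonist challenge and 100% = reference antagonist with challenge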
Calpain2 inh: blocks pig calpain II enzyme activity; purified calpain II, fluorogenic peptide substrate, 30 min; inhibition, % at 16 µM; hit rate 0.37% among 220,000;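 active = inhibition above about 50%, limit read from the data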
NPY1 pot ag: potentiates or activates human NPY-Y1 receptor; activation, % at 3.6 µM; NPY-Y1 expressing cells, potentiator/agonist activation; hit rate 0.37% among 220,000; AID 1304; in the data active = activation above about 33%, passing the limit was not always enough;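 also: cells stimulated with NPY at EC10 then isoproterenol at EC100; 0% = low agonist plus stimulus and 100% = saturating agonist plus stimulus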
NPY-Y1 antag: NPY-Y1 (human) receptor antagonism; P25929; HEK293-CNG Y1 cells, membrane potential fluorescence; NPY at EC95, then isoproterenol; inhibition, % at 3.6 µM; hit rate 1% among 200,000; AID 1040;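 active = inhibition above the campaign mean inhibition of all tested compounds plus 3 SD, cut at about 20% in these data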;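 also: 0% = DMSO wells given NPY plus isoproterenol and 100% = isoproterenol alone without NPY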
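Test system: HEK293 cells co-expressing NPY Y1 receptor and cyclic-nucleotide gated channel; Also added: NPY (25 nM), isoproterenol (1 µM), Ro 20-1724 (25 µM); Compound dosing: one concentration, 3.6 µM, in 0.4% DMSO; Timing: dye 3 h, compound 60 min room temperature, stimulation 45 min; Technique: Membrane-potential fluorescent dye readout.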
Tb hexokinase: T. brucei hexokinase 1 inhibition; inhibition, % at 10 µM; hit rate 0.11% among 220,000; AID 1430; recombinant TbHK1, G6PDH-coupled NADH A340;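 active = inhibition of 50% or more in the single-dose primary screen; inactive = inhibition below 50%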
NPY-Y2 pot conf: confirmation of human NPY-Y2 receptor potentiators or agonists. shares compounds with NPY2 pot ag. cell-based NPY-Y2 potentiator/agonist assay. activation, % at 3.6 µM. hit rate 20% among 450. AID 1539; in the data active = activation above about 33%
NPY-Y1 counter: potentiates or activates NPY-Y1, counter-screen for NPY-Y2 hits; shares compounds with NPY2 pot ag; AID 1651; hit rate 20% among 450; activation, % at 3.6 µM; Y1 HEK293-CNG cells, membrane potential fluorescence; in the data active = activation above about 45%;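 also: cells stimulated with submaximal NPY then isoproterenol with phosphodiesterase inhibitor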
NPY-Y1 agonist 2: activates human NPY-Y1, counter-screen for NPY-Y2 potentiators; shares compounds with NPY2 pot ag; HEK293 Y1-CNGC, membrane potential fluorescence, agonism; activation, % at 3.6 µM; hit rate 37% among 450;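 active = activation above the mean of DMSO-only control wells plus 3 SD, cut at about 18% in these data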;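 also: cells stimulated with 1 µM isoproterenol plus the PDE inhibitor Ro 20-1724; 0% = isoproterenol with DMSO and no NPY and 100% = 40 nM NPY; Y1 agonists lower the membrane potential dye signal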
CNGC inh: cyclic nucleotide gated channel inhibition as counter-screen; inhibition, % at 3.6 µM; HEK293-CNG parental, isoproterenol cAMP, membrane potential fluorescence; shares compounds with NPY2 pot ag; hit rate 32% among 450;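 active = inhibition above the control-well mean plus 3 SD of those wells, cut at about 22% in these data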;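 also: 0% = DMSO with isoproterenol and 100% = DMSO without isoproterenol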
Y2 agonist ctr: activates human NPY-Y2 receptor in potentiator counter-screen | shares compounds with NPY2 pot ag | HEK293 Y2/CNGC cells, membrane potential fluorescence, agonist mode | activation, % at 3.6 µM | hit rate 56% among 450;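 active = activation above the mean of solvent-only control wells plus 3 SD, cut at about 10% in these data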;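 also: cells stimulated by isoproterenol with no NPY added so direct agonism is tested; 0% = DMSO with isoproterenol alone and 100% = NPY at EC100 plus isoproterenol; agonism lowers probe fluorescence through less cAMP and CNG channel opening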
Active calls of the source: *; i = inactive; / = no result shown. Hits are enriched below; roughly 2.3% of the tested compounds scored in any of these assays.

SMILES	NPY2 pot ag	NPY-Y2 antag	Calpain2 inh	NPY1 pot ag	NPY-Y1 antag	Tb hexokinase	NPY-Y2 pot conf	NPY-Y1 counter	NPY-Y1 agonist 2	CNGC inh	Y2 agonist ctr
N#Cc1c(NCCCO)nc(-c2ccccc2)c2c1CCCC2	21	0	-126	23	-6	-12	/	/	/	/	/
CC(C)NC(=O)C1CCN(C(=O)c2cc3sccc3n2Cc2ccc(F)cc2)CC1	17	0	-8	29	-7	-5	/	/	/	/	/
COc1cc(NC(=O)c2cc3ccccc3cc2O)c(OC)cc1Cl	58*	/	-60	31	/	-22	21	-8	-13	4	12*
Cc1ccc(NC(=O)c2c(Cl)nc3ccccn23)cc1	-4	/	-16	15	1	4	/	/	/	/	/
Cc1ccc(Cl)cc1NC(=O)c1cc2ccccc2cc1O	45*	/	-3	37	/	-31	8	15	-5	20	19*
CN(Cc1ccccc1)C(=O)COC(=O)c1cc(NS(=O)(=O)c2cccs2)ccc1O	35*	/	-3	25	-7	5	7	-10	-14	-1	-4
O=C1c2ccccc2-c2onc3ccc(NCCCn4ccnc4)c1c23	38*	34*	23	38	9	-18	-3	-6	-11	-10	3
Cc1ccc(Nc2nc(N/N=C/c3c[nH]c4ccccc34)nc(N3CCOCC3)n2)cc1	27*	-3	-28	31	-6	-24	41*	59*	33*	42*	44*
Cc1cccc(CC2CC(=O)N(c3nc4ccccc4s3)C2=O)c1 (configuration not stated)	-7	/	-18	-7	12	-1	/	/	/	/	/
Cc1cccc(CSC(Nc2ccc(F)cc2)=C(C#N)C#N)c1	40*	6	-32	6	0	-6	-11	-55	-30	-19	0
CC(C)Oc1ccc(CC2CCC(=O)N(C)C2=O)cc1 (configuration not stated)	3	3	15	5	4	32	/	/	/	/	/
O=P(OC1CCCCC1)(OC1CCCCC1)C(Nc1ccccc1)c1cccnc1 (configuration not stated)	44*	/	8	35	/	-4	25	27	17*	28*	20*
Brc1csc(/C=N/Nc2nc3ccccc3s2)c1	1	1	-16	-12	3	-10	/	/	/	/	/
O=S(=O)(Nc1ccc(-n2cccc2)cc1)c1ccc(Cl)c(Cl)c1	-27	/	35	-22	/	24	/	/	/	/	/
Cc1nc(N2CCN(Cc3ccc(Cl)cc3)CC2)c2oc3ccccc3c2n1	-35	/	1	-9	/	-16	/	/	/	/	/
CCOC(=O)c1c(NC(=O)C2C3CCC(O3)C2C(=O)O)sc(C)c1-c1ccc(F)cc1 (configuration not stated)	-1	0	-11	24	-3	-1	/	/	/	/	/
O=C(CS(=O)(=O)c1ccccc1)N1CCc2ccccc21	34*	/	5	28	1	4	-5	-4	-4	1	3
COc1ccc(Cn2nnnc2C(c2cccs2)N2CCN(c3ccc([N+](=O)[O-])cc3)CC2)cc1 (configuration not stated)	7	0	-17	3	-6	0	/	/	/	/	/
CC(NCCC(Cc1ccccc1)c1ccco1)c1ccccc1 (configuration not stated)	-16	/	-8	27	/	6	/	/	/	/	/
N#C/C(=N\Nc1ccc(Cl)c(Cl)c1)C(=O)C1CC1	63*	/	42	13	/	-4	3	-38	-7	-9	5
CCn1c(COc2ccc(Cl)cc2)nnc1SCc1ccc(C#N)cc1	-15	6	-3	1	4	-3	/	/	/	/	/
COC(=O)c1ccc(COc2ccc(C)cc2[N+](=O)[O-])o1	56*	/	26	20	/	-10	6	-10	-15	-10	6
CCN(CC)CCN(C)C1CCC(c2ccccc2)CC1 (configuration not stated)	-9	7	-16	-35	9	5	/	/	/	/	/
CCN(CC)S(=O)(=O)c1ccc2[nH]cc(C(=O)NCCC3=CCCCC3)c(=O)c2c1	34*	-4	11	36	-11	-7	19	13	13	14	23*
COc1ccc(C(=O)N2CCC(O)(c3ccc(Cl)cc3)CC2)cc1OC	95*	/	13	22	/	-12	-2	-10	-7	3	0
SMILES	NPY2 pot ag	NPY-Y2 antag	Calpain2 inh	NPY1 pot ag	NPY-Y1 antag	Tb hexokinase	NPY-Y2 pot conf	NPY-Y1 counter	NPY-Y1 agonist 2	CNGC inh	Y2 agonist ctr
O=C(CCl)N=c1sccn1Cc1cccc2ccccc12	27*	/	15	8	-2	9	-4	-8	-11	14	3
O=C(NC(=S)NNS(=O)(=O)c1ccccc1)c1cccnc1	7	/	-8	1	0	5	/	/	/	/	/
O=C(Nc1nonc1NC(=O)c1cccs1)c1cccs1	31*	/	10	-13	6	-2	-6	-18	-18	-9	4
Cc1c(CN(C)C)c2c(n1Cc1ccccc1)C(=O)c1ccc(Br)cc1-2	28*	-1	16	26	-3	-3	25	28	35*	24*	29*
CN1CCN(CC(=O)NN(Cc2ccccc2)c2ccccc2)CC1	-12	/	-20	-4	/	-10	/	/	/	/	/
CCn1c2ccccc2c2cc(NC(=O)CSc3nnc(-c4ccccc4OC)n3N)ccc21	43*	-5	-150	15	-10	-5	11	15	19*	17	16*
COc1cccc(C(=O)Nc2ccc(C)cc2)c1	8	4	27	-14	-9	-1	/	/	/	/	/
CCOC(=O)CCc1c(C(=O)OCC)[nH]c(CC)c1C(=O)OCc1ccccc1	-17	/	11	-38	/	-12	/	/	/	/	/
COc1ccccc1NS(=O)(=O)c1cccc(-n2c(O)c(C=Nc3ccccc3C(=O)O)c3ccccc3c2=O)c1	45*	/	-33	32	/	14	28	35	34*	16	30*
Fc1ccc(NC(=S)N2CCCN(c3ccc(C(F)(F)F)cn3)CC2)c(F)c1	43*	/	-17	24	/	-2	2	-35	-24	-11	8
Fc1ccc2c(c1)/C(=N/Nc1ccccn1)CCS2	30*	/	24	-4	1	-19	10	16	27*	17	22*

Assay outcomes: PubChem BioAssay, several laboratories
